# Results of several laboratories.
# Target: NUAK family SNF1-like kinase 1 (NUAK1, Homo sapiens, UniProt O60285)
# Sequence (O60285 1-661, as in one of the studies): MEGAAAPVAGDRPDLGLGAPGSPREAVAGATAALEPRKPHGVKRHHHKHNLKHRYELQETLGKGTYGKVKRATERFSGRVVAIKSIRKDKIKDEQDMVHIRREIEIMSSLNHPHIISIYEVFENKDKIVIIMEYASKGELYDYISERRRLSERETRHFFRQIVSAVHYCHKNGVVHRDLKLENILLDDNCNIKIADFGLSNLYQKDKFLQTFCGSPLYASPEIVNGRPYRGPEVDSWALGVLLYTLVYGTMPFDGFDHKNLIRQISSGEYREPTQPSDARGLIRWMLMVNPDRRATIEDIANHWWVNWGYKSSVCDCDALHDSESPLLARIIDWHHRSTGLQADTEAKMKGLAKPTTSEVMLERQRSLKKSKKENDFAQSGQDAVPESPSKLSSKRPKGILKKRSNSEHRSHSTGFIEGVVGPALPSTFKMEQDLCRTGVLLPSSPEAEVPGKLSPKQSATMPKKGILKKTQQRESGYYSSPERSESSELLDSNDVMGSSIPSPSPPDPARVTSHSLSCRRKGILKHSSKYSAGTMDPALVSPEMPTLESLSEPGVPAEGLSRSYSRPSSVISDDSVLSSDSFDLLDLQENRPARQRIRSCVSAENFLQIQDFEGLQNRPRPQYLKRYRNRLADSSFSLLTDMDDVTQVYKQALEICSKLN
Structure (SMILES),read-out,method,concentration,remaining binding [%]
C[C@H](c1ccnc(Nc2nc3ccc(-c4cc(N(C)C)ncn4)cc3[nH]2)c1)N1CCN(C(=O)CC(F)(F)F)CC1,cell-free assay,competition with immobilised ligand,0.1 µM,93
O=C(c1ccc(Nc2nccc(-c3cc4ccccc4s3)n2)cc1)N1CCC(N2CCCC2)CC1,binding,competition with immobilised ligand,1 µM,22
COc1cnc(Nc2cccc(S(N)(=O)=O)c2)nc1N1CCN(c2ccccc2)C(=O)C1,binding,competition with immobilised ligand,1 µM,86
O=C(NCCCN1CCOCC1)c1ccc(Nc2ncc(Cl)c(-c3ccc(Cl)s3)n2)cc1,binding,competition with immobilised ligand,1 µM,0.9
CCC(=N\O)/C(C)=C/c1ccc(F)cc1,cell-free assay,competition with immobilised ligand,1 µM,100
CN(C)c1nccc(-c2cnc3ncccn23)n1,binding,,1 µM,98
O=C(c1ccc(Nc2ncc(Cl)c(-c3cc4ccccc4s3)n2)cc1)N1CCC(N2CCCC2)CC1,binding,competition with immobilised ligand,1 µM,2.6
CNCc1ccccc1-c1csc([C@H](C)Nc2nc(C)nc3cc(OC)c(OC)cc23)c1,cell-free assay,competition with immobilised ligand,1 µM,90
Nc1ncc2c(n1)-c1c([nH]c3ccc(C#CC4CC4)cc13)CCCC2,binding,competition with immobilised ligand,1 µM,100
CN(CCCC(F)(F)F)c1nccc(-c2cnn3ncccc23)n1,binding,,1 µM,100
O=C(NCC1CCOCC1)c1n[nH]cc1NC(=O)c1c(F)cccc1F,binding,competition with immobilised ligand,1 µM,100
C[C@@H]1CCN(c2nccc(-c3cnn4ncccc34)n2)C1,binding,,1 µM,93
COc1ncc2cc3ccccc3nc2c1C#N,cell-free assay,competition with immobilised ligand,5 µM,87
O=C(NC[C@@H]1[C@H]2CN(C(=O)OCc3cc(C(F)(F)F)cc(C(F)(F)F)c3)C[C@@H]12)c1ccc2[nH]nnc2c1,cell-free assay,competition with immobilised ligand,1 µM,87
CNC(=O)[C@@H]1CC[C@@H](n2c(-c3ccc4cnccc4c3)nc3ccc(C(=O)NCc4cccc(C(N)=O)c4)cc32)C1,binding,competition with immobilised ligand,1 µM,84
N[C@H]1CCN(c2nccc(-c3cnn4ncccc34)n2)C1,binding,,1 µM,63
NS(=O)(=O)c1cc(NC(=O)Cc2ccccc2)ccc1Oc1cccc(Cl)c1,cell-free assay,competition with immobilised ligand,1 µM,100
COc1ccnn2ncc(-c3ccnc(N(C)C)n3)c12,binding,,1 µM,82
CC(=O)N1CCC(c2ccc(C(=O)NC3=NCCN3)cc2C(F)(F)F)CC1,cell-free assay,competition with immobilised ligand,1 µM,98
